# Experimental data taken from the EternaBench riboswitch data.
# Test system: MS2 coat protein
# Assay: apparent Kd, MS2 coat protein; higher = weaker binding; RNA-MaP array; FMN 200 µM where present
# Summary of the method: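 SNAP-549-labelled MS2 coat protein, doubled from 0.7 or 1.5 nM to 3 µM, was titrated over designs transcribed by stalled E. coli RNA polymerase on Illumina sequencing-chip clusters. Titrations were run without and then with constant ligand in 100 mM Tris-HCl pH 7.5, 80 mM KCl, 4 mM MgCl2, BSA, DTT, yeast tRNA and Tween-20. The apparent Kd is the median of filtered per-cluster fits to green signal normalised to red-channel RNA signal and control-cluster median Fmax.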
# [1] = designed as: OFF switch for flavin mononucleotide, no ligand
# [2] = ligand present: flavin mononucleotide, designed as: OFF switch for flavin mononucleotide
# [3] = designed as: ON switch for flavin mononucleotide, no ligand
# [4] = ligand present: flavin mononucleotide, designed as: ON switch for flavin mononucleotide
Sequence,apparent Kd [1] [nM],apparent Kd [2] [nM],apparent Kd [3] [nM],apparent Kd [4] [nM]
GAGGAACAUGAGGAUCACCCAUGUGAGGAUAUGCAUAGUGAGGUAGUAGACGUUUAUUGCAGAAGGUACACUGA,27.4,27.8,,
GAGGUACAUGAGGAUCACCCAUGUGAGGAUAUAGUGGAAGAUUGAGAGAGGUGGAGGACUAGAAGGCACAGUGG,67.3,66.2,,
GAGUAGUUGAAAGGAUAUCGAUUGUUAUAGAAUCGAGAAGGUUCUAACAUGAGGAUCACCCAUGUAGGACUAUUCCUGUGUAUC,,,12.9,11
GAGUAGUUGAAAGGAUAUUGAUUAUUGUAGGAUCAAGAAGGUUCUAACAUGAGGAUCACCCAUGUAGGACUAUUCCUGUGUAUC,,,13,10.8
GAGUGACAUGAGGAUCACCCAUGUGAGGAUAUCGGACGGACCAAAUUAACAACAACCGCGAGAAGGCACAUCGG,146,135,,
GAGUGACAUGAGGAUCACCCAUGUGAGGAUAUCGGACGGACCAAAUUAACAACACCCGCGAGAAGGCACAUCGG,163,123,,
GAGUGGAAGUAAGGAUAUAUAAUGAUAAUCACAGUAGAAGGUACUAACAUGAGGAUCACCCAUGUAGGACUAUACCAGAGAGGG,,,17.4,16
GAUACGUCAGGAUAUCUGAUGUCUAACUUCGGUUAGACAUCAGAGAAGGGACAUGAGGAUCACCCAUGUAUCAG,50.4,61.1,,
GAUAUGAUGUGAGGAUAUGCUGAGGAUACUUCAGCAGAAGGCACAUGAGGAUCACCCAUGUACACUUAUCAUAAAUACCAUAUC,12.7,19,,
GAUCAGCUUGUGAGGAUAUCCGGGCAUAAAGGCUAGGAGAAGGUACAUGAGGAUCACCCAUGUAGAGUCCUGGG,47.9,58.9,,
GAUCCUUCUGUUAGGAUAUGCUUUGGGCUUCCGCAGCAGAAGGAACAUGAGGAUCACCCAUGUCAAAUAACAUC,21.4,22.8,,
GAUCCUUCUGUUAGGAUAUGCUUUGGGCUUCCGCUGCAGAAGGAACAUGAGGAUCACCCAUGUCCGAUGCCGUC,74,89.4,,
GAUCCUUCUGUUAGGAUAUGCUUUGGGCUUUCGCAGCAGAAGGAACAUGAGGAUCACCCAUGUCCGAUGCCGUC,77.5,81.3,,
GAUCGAAACACUCCUUACACUACAUGAGGAUCACCCAUGUAGCAGGAUAUCAUUGCUCCUCGCUGUGAGAAGGGCUACGGGCGA,7.3,14,,
GAUCGCCGUGUCAGGAUAUCUUGUGUACCCACGUUAGAGAAGGGACAUGAGGAUCACCCAUGUACCCUGGUUUU,17.6,19.2,,
GAUCGUAUCCUAGGAUAUUCAUUAAACAUGAGGAUCACCCAUGUUAAUUUGGGAGAAGGAGGAUACGAUCAACAGCGAAAGCUG,,,10.6,5.15
GAUGACAUGAGGAUCACCCAUGUGAUGGUUUGAGGUGGUUACAGAAGGGACGUAUAGUGGUGUGGUCAGGAUAUGUAGAAUCUU,,,157,42.1
GAUUAACAUGAGGAUCACCCAUGUGAGGAUAUGGAAUGGCUCAUUGUCUGAUUUCCGUCUAGAAGGCACAUCUU,46.7,45,,
GAUUAUAAGUAAGGAUAUGUAUAUGAAACAUAUACAGAAGGUACAUGAGGAUCACCCAUGUUCUUGCAGCGCGAAUAUGUAAUC,18.9,27.7,,

Sequence,apparent Kd [1] [nM],apparent Kd [2] [nM],apparent Kd [3] [nM],apparent Kd [4] [nM]
GAUUGACAAGGAUAUACAUGAGGAUCACCCAUGUGCUUCAGCUAGGAGACUAGCAUUGGUAGAAGGUGUUAAUC,20.3,68.4,,
GAUUUAGAGCAGGAUAUCAUAGAAUUAUAUGAAUGAGAAGGGCUCACAUGAGGAUCACCCAUGUGGUCCUAGAU,21.1,167,,
GCAAAGCCUGACAUGAGGAUCACCCAUGUUAGAUUGUUAUGUCAGGAUAUUGUCUAGCCACUAGACAAGAAGGGAUGCUUUGCU,,,384,32.9
GCACAACAUGAGGAUCACCCAUGUCUCACAAACCAAGGAUAUGGGCCCGGCCAGGCCGGAUCAGAAGGUGGAAAAU,,,312,143
GCACGAAGCUAGAAGGGCGAUUUGCACAUGAGGAUCACCCAUGUCCAACGUAGGAUAUGGCUGGCGGGAACGCAAGGUGCGCGC,,,330,37.3
GCACGAGACUAAGGAUAUGGAGUGUCAACAUUAAACAUGAGGAUCACCCAUGUAAAGAGUACGAUUCAGAAGGUAGAGACGUGC,,,59.1,22.8
GCACGAGACUAAGGAUAUGGAGUGUCUACAUUAAACAUGAGGAUCACCCAUGUAGAGAGUAUGAUUCAGAAGGUAGAGACGUGC,,,53.6,25.2
GCACGGCAUGUAGGAUAUCGAGCGCCGGGCGCUCGAGAAGGACAUGAGGAUCACCCAUGUAGUCUCAGUGAGAGACUGCUGUGC,18.3,36.2,,
GCACUGGAUGUAGGAUAUCAGGACGAUAAGUCCUGAGAAGGACAUGAGGAUCACCCAUGUGCUCAAUAACCAGUGCAUAAUAUA,14.5,20.3,,
GCACUUAAGUUAGGAUAUGGAUCGGAAAACGAUCCAGAAGGAAUAUGGGAACAUGAGGAUCACCCAUGUUCCACAAACAAGUGC,,,55.4,29
GCAGACGUAGUGAGGAUAUGCUCUACCUCGGUAGAGCAGAAGGCACAUGAGGAUCACCCAUGUGGCUCCUCAUC,15.6,21.9,,
GCAGACGUGGUGAGGAUAUGCUCUACCUCGGUAGAGCAGAAGGCACAUGAGGAUCACCCAUGUGGCUCCUCAUU,15.9,21,,
GCAGACUUGCUGAAGGUGUUCCACAUGAGGAUCACCCAUGUCAAGGAUAUAACGCGUCCGGCCCGUUAGAAGGUGACAGUUUGC,368,229,,
GCAGCACAGUAUUACAUGAGGAUCACCCAUGUCGAUUGAGAUGAGGAUAUGCAUCGAAUGAAGUUGCAGAAGGCAUUGUGCUGC,,,10.9,5.94
GCAGCGACUGCAGGAUAUCAGCACGUGUAGUGCUGAGAAGGGCACAUGAGGAUCACCCAUGUGAUCAAUUAAUAGUCAUGCUGC,7.23,15.9,,
GCAGGAAAACUUGGUACAUGAGGAUCACCCAUGUAAAGCGGCAGAAGGGCGAUGUUAUGUAUAACGCAGGAUAUGCAGCGGAAU,,,46.4,18.1
GCAGGGUAUGAGAAGGCAUAAUUUAUCUUACCACAUGUUUACAUGAGGAUCACCCAUGUUUCCAAUGAGGAUAUCAUACCGUGC,10.9,9.89,,
GCAUGCAUAGCGAUAUGAUCGAGAGAUCAUGUCGCUAAAUUUAGAAGGACAUGAGGAUCACCCAUGUAGGAUAUGGGAGCAUGG,,,76,12.7
GCAUGGAAAGUGAGGAUAUACCACUGGAUACAGUGGUAGAAGGCACAUGAGGAUCACCCAUGUUCCUACCAUGC,16.9,71.3,,

Sequence,apparent Kd [1] [nM],apparent Kd [2] [nM],apparent Kd [3] [nM],apparent Kd [4] [nM]
GCAUUUCAGUAAGGAUAUAUAAACAUGACGAUACAUGAGGAUCACCCAUGUGUAGAAGGUACUAAUACAUAUAAUGCAAUGGUC,26.6,21.1,,
GCCAAUAAGAUUGGCACCGGCGCGCAGGAUAUGCUGGCCUACAUGAGGAUCACCCAUGUCUAAAUGCAGAAGGGUGAGCUGAGC,,,444,82.4
GCCAGCGCAUGAGGAUAUGCUCCCGUUUCGGGAGCAGAAGGCAUGUCAUAAGACAUGAGGAUCACCCAUGUAGUCAAGAUGGCA,,,340,15.7
GCCAUCACAUGAGGAUAUGGCACCGUUUCGGUGCCAGAAGGCAUGUCAUAAGACAUGAGGAUCACCCAUGUAGUUAAGAUGGCA,,,,55.4
GCCAUCACGUGAGGAUAUGCUCCCGUUUCGGGAGCAGAAGGCAUGUCAUAAGACAUGAGGAUCACCCAUGUAGAUAAGAUGGCA,,,236,12.4
GCCAUCAUAUGAGGAUAUGACACCGAAACGGUGUCAGAAGGCAUGUCGAUAGACAUGAGGAUCACCCAUGUAUAGAUGAUGGCA,,,963,67.8
GCCAUCGCAUGAGGAUAUGGUCAGCUUUGCUGACCAGAAGGCAUGUCAUAAGACAUGAGGAUCACCCAUGUAGUUAAGAUGGCA,,,778,47.9
GCCCGACAUGAGGAUCACCCAUGUGGGAAACCGCGAGGAUAUCCGGGCCCGAAAGGGCCCGGAGAAGGCGCCGGGC,,,12.5,10.9
GCCGAUUAAGUCAGGAUAUACCUAUGGAUACAUAGGUAGAAGGGACAUGAGGAUCACCCAUGUUCCUCACCGGC,14.8,21.8,,
GCCGAUUAAGUGAGGAUAUACCUAUGGAUACAUAGGUAGAAGGUACAUGAGGAUCACCCAUGUUCCUUAACGGC,11.4,13.2,,
GCCGGAGAAGGAUAUACAUGAGGAUCACCCAUGUUCUUGGGCGAAAUAAAUUCCUAGAGUAGAAGGUCUAGGCA,18.7,41.5,,
GCCUGCUGGCGAGGAUAUUCUGUGCGGUUCCGGCUCGUGUCUGUUACAUGAGGAUCACCCAUGUAGGAGAAGGUGUCUGUGGCC,4.75,5.01,,
GCCUUAUCGGUCAGGAUAUACACCCGUCAGUUGUUGUAGAAGGGACAUGAGGAUCACCCAUGUACAUUACAUUG,21.8,45.5,,
GCGACGAAAGUCGAACGAUGUAGCAGAAGGACAUGAGGAUCACCCAUGUCAGCUGUAACAGCCAUGUAGGAUAUGCUACAUCGG,4.09,5.27,,
GCGACGCGGGAAGGAUAUCCGCUCAGGAGUGUCUCAUGCUAACAUGAGGAUCACCCAUGUUGUCCGGAGAAGGUCCUGUCAGGC,152,288,,
GCGAUUUUGUAAGGAUAUACACCAGUUUUAAGUGUAGAAGGUACUUACAUGAGGAUCACCCAUGUAUAAAUGUAUAAUAGUCGC,,,6.92,6.87
GCGAUUUUGUAGAAGGUACGUGAUAAGACAAAGUAAGGAUAUACUGACAUGAGGAUCACCCAUGUAUAAAUAGUUAACAGUCGC,,,18.5,11.7
GCGCGAAGGUAGGAUAUCCAGGCAUCUUGCCGCGGAGAAGGACCCACAUGAGGAUCACCCAUGUGGUGAUCCUG,13.5,14.4,,
